Among the data in ChEMBL document CHEMBL4004796, “Exploring the Bioactive Terpenoid Content of an Algerian Plant of the Genus Pulicaria: The ent-Series of Asteriscunolides” (J Nat Prod, 2017) are IC50, inhibition and inhibition in vivo values, retold here.

What all share (format): functional
A short description of assay [1]: Antiinflammatory activity assessed as inhibition of heat-induced albumin denaturation after 20 mins by spectrophotometric method. A digest of the protocol: (§1)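 Bovine albumin fraction as a 1% aqueous solution, with test agent at 0.5−10 μM, adjusted to pH 6.3 with 1 N HCl. Incubated 20 min at 37 °C, then heated 20 min at 51 °C. After cooling, turbidity read at 660 nm. % inhibition = [(A0 − A1)/A0] × 100 versus control absorbance. Diclofenac sodium as reference.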

Assay [2] can be described thus: Antiinflammatory activity assessed as inhibition of heat-induced albumin denaturation at 5 uM after 20 mins by spectrophotometric method relative to control. In short, it runs like this:
as §1

Assay [3] is described as follows: Antiinflammatory activity assessed as inhibition of heat-induced albumin denaturation at 0.5 uM after 20 mins by spectrophotometric method relative to control. A digest of the protocol:
as §1

The nature of assay [4]: Antiinflammatory activity assessed as inhibition of heat-induced albumin denaturation at 1 uM after 20 mins by spectrophotometric method relative to control. In short, it runs like this: as §1
Assay [5] can be described thus: Antiinflammatory activity assessed as inhibition of heat-induced albumin denaturation at 10 uM after 20 mins by spectrophotometric method relative to control. A digest of the protocol: as §1
Assay [6] relates to Rattus norvegicus. The experiment in a line: Antiinflammatory activity in Wistar rat assessed as inhibition of carrageenan-induced paw edema at 10 mg/kg, po preincubated for 1 hr followed by carrageenan challenge measured at 3 hrs by plethysmometer relative to control. In short, it runs like this: (§2)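 Adult male albino Wistar animals, 25−30 g, in groups of five, 25 ± 2 °C, 12 h light/dark. Oral dosing, with PBS vehicle for controls. One hour later, 0.1 mL of 1% carrageenan was injected subplantar into the left hind paw. Paw volume was read by plethysmometer at 1, 2, 3 and 4 h relative to pre-injection. % inhibition = [(D0 − Dt)/D0] × 100 versus control group mean at each time. Mean ± SD, n = 5, Student's test.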

Assay [7] relates to Rattus norvegicus. Kind of assay: Antiinflammatory activity in Wistar rat assessed as inhibition of carrageenan-induced paw edema at 10 mg/kg, po preincubated for 1 hr followed by carrageenan challenge measured at 4 hrs by plethysmometer relative to control. In short, it runs like this: as §2
The test system of assay [8] is Rattus norvegicus. The experiment in a line: Antiinflammatory activity in Wistar rat assessed as inhibition of carrageenan-induced paw edema at 10 mg/kg, po preincubated for 1 hr followed by carrageenan challenge measured at 1 hr by plethysmometer relative to control. A digest of the protocol:
as §2

Assay [9] relates to Rattus norvegicus. Kind of assay: Antiinflammatory activity in Wistar rat assessed as inhibition of carrageenan-induced paw edema at 10 mg/kg, po preincubated for 1 hr followed by carrageenan challenge measured at 2 hrs by plethysmometer relative to control. A digest of the protocol: as §2

With `C/C1=C/CCC2=C[C@@H](OC2=O)C(C)(C)/C=C\C1=O`, in [1], the IC50 came out at 23.8 µM. Further, the inhibition came out at 32.9% in [2], 15.5% in assay [3], 22.6% in [4] and 44.4% in assay [5].
With `COC(=O)/C1=C\CC(C)(C)/C=C/C(=O)C(C)CCC1` (single isomer, unassigned; (-)), in [1], the IC50 was 220 µM. Moreover, the inhibition in assay [2] turned out to be 24.6%; in assay [3], 8.73%; in assay [4], 16.7%.
In the case of `O=C(O)Cc1ccccc1Nc1c(Cl)cccc1Cl` [DICLOFENAC SODIUM], the inhibition in vivo at 10 mg/kg came out at 73.7% in the assay on Rattus norvegicus [6], 78.6% in the assay on Rattus norvegicus [7], 64.9% in the assay on Rattus norvegicus [8] and 71.5% in the assay on Rattus norvegicus [9]. Further, in assay [1], the IC50 amounted to 4.14 µM. Moreover, the inhibition was 41.7% in assay [2], 22.6% in assay [3], 31.8% in [4] and 70.2% in assay [5].
